Test results from ChEMBL document CHEMBL1287782, “Design, synthesis, and characterization of BK channel openers based on oximation of abietane diterpene derivatives” (Bioorg Med Chem, 2010).

Molecular target: Calcium-activated potassium channel subunit alpha-1 (Homo sapiens) (UniProt Q12791)
Assay: Activation of human BK alpha channel expressed in CHO-K1 cells assessed as ionic current at 30 uM by patch clamp electrophysiological assay relative to control
Assay type: cell-based
In short: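 Automated population patch clamp (64-hole PPC) on CHO-K1 cells stably expressing hBKα. Internal (mM): 140 KCl, 1.0 MgCl2, 20 HEPES, pH 7.25–7.3. External (mM): 137 NaCl, 4.0 KCl, 1.0 MgCl2, 2.0 CaCl2, 10 glucose, 20 HEPES, pH 7.4. Cells suspended in external solution with 20 µM BAPTA-AM before loading. Step to +100 mV from holding potential; current at 30 µM compound as % of drug-free control; n = 8.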

Chain of Calcium-activated potassium channel subunit alpha-1 (Homo sapiens) (Q12791 whole entry): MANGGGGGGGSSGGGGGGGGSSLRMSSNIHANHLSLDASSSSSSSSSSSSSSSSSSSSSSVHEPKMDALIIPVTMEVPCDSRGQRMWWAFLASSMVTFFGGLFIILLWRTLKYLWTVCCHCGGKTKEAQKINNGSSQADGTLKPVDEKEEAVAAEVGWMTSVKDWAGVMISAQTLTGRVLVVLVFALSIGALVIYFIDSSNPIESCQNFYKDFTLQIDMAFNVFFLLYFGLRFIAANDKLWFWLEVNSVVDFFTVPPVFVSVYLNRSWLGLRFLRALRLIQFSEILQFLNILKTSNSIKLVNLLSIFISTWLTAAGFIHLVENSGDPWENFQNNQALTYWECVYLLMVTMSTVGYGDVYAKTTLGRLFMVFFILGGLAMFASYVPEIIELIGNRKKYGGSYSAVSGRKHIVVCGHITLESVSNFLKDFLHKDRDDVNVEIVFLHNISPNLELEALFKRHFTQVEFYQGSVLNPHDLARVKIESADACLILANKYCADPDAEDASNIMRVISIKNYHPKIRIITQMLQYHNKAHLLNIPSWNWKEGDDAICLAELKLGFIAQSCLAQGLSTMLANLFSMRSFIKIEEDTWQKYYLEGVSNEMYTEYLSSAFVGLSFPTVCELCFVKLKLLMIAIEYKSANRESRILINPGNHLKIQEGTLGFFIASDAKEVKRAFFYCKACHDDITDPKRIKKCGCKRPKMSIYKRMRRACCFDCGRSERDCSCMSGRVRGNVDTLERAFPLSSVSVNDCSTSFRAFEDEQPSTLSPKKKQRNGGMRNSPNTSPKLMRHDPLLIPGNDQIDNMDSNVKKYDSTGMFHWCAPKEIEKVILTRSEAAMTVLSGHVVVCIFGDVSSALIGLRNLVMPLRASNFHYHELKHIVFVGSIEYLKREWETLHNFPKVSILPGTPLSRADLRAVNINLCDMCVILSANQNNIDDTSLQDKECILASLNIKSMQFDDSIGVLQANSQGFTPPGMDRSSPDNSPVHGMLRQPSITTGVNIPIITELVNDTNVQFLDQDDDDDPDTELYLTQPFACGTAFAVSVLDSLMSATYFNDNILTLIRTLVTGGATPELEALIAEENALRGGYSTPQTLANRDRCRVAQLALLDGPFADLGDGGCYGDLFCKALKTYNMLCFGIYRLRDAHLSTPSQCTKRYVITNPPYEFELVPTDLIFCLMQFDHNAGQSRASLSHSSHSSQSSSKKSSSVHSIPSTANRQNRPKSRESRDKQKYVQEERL

Activity [%] | Structure (SMILES)
134 | C[C@]1(C(=O)O)CCC[C@]2(C)c3cc(OCCCc4ccccc4)ccc3/C(=N/OCCCc3ccccc3)C[C@@H]12
261 | C#CCO/N=C1\C[C@H]2[C@](C)(C(=O)O)CCC[C@]2(C)c2cc(Cl)c(C(C)C)c(Cl)c21
160 | C=CCO/N=C1\C[C@H]2[C@@](C)(C(=O)O)CCC[C@]2(C)c2cc(OCCCc3ccccc3)ccc21
212 | CCO/N=C1\C[C@H]2[C@](C)(C(=O)O)CCC[C@]2(C)c2cc(Cl)c(C(C)C)c(Cl)c21
216 | CO/N=C1\C[C@H]2[C@](C)(C(=O)O)CCC[C@]2(C)c2cc(Br)c(C(C)C)cc21
138 | CC(C)=CCO/N=C1\C[C@H]2[C@@](C)(C(=O)O)CCC[C@]2(C)c2cc(OCCCc3ccccc3)ccc21
162 | CC(C)c1cc2c(cc1Br)[C@@]1(C)CCC[C@@](C)(C(=O)O)[C@@H]1C/C2=N\O
100 | CC(C)c1ccc2c(c1)C(=O)C[C@H]1[C@](C)(C(=O)O)CCC[C@]21C
129 | CC(C)c1c(Cl)cc2c(c1Cl)/C(=N/OCC1CCCCC1)C[C@H]1[C@](C)(C(=O)O)CCC[C@]21C
125 | CO/N=C1/c2ccc(OCCCc3ccccc3)cc2[C@@]2(C)CCC[C@](C)(C(=O)O)[C@@H]2C1O (some centres not stated)
124 | CC(C)c1c(Cl)cc2c(c1Cl)C(=O)C[C@H]1[C@](C)(C(=O)O)CCC[C@]21C
182 | C=CCO/N=C1\C[C@H]2[C@](C)(C(=O)O)CCC[C@]2(C)c2ccc(C(C)C)cc21
235 | CO/N=C1\C[C@H]2[C@](C)(C(=O)O)CCC[C@]2(C)c2c(Cl)c(Cl)c(C(C)C)c(Cl)c21
121 | CC(C)c1ccc2c(c1)/C(=N/O)C[C@H]1[C@](C)(C(=O)O)CCC[C@]21C
166 | C#CCO/N=C1\C[C@H]2[C@@](C)(C(=O)O)CCC[C@]2(C)c2cc(OCCCc3ccccc3)ccc21
192 | CCCO/N=C1\C[C@H]2[C@](C)(C(=O)O)CCC[C@]2(C)c2cc(Cl)c(C(C)C)c(Cl)c21
111 | CCCCCCCO/N=C1\C[C@H]2[C@](C)(C(=O)O)CCC[C@]2(C)c2cc(Cl)c(C(C)C)c(Cl)c21
151 | CC(C)c1c(Cl)cc2c(c1Cl)/C(=N/OCc1ccccc1)C[C@H]1[C@](C)(C(=O)O)CCC[C@]21C

Activity [%] | Structure (SMILES)
134 | C[C@]1(C(=O)O)CCC[C@]2(C)c3cc(OCCCc4ccccc4)ccc3/C(=N/O)C[C@@H]12
166 | CC(C)c1cc2c(cc1Br)[C@@]1(C)CCC[C@@](C)(C(=O)O)[C@@H]1CC2=O
107 | C[C@]1(C(=O)O)CCC[C@]2(C)c3cc(OCCCc4ccccc4)ccc3/C(=N/OCCCc3ccccc3)C(O)[C@@H]12 (some centres not stated)
237 | C=CCO/N=C1\C[C@H]2[C@](C)(C(=O)O)CCC[C@]2(C)c2cc(Br)c(C(C)C)cc21
142 | C#CCO/N=C1\C[C@H]2[C@](C)(C(=O)O)CCC[C@]2(C)c2ccc(C(C)C)cc21
126 | CC(C)=CCO/N=C1\C[C@H]2[C@](C)(C(=O)O)CCC[C@]2(C)c2cc(Cl)c(C(C)C)c(Cl)c21
123 | CC(C)c1ccc2c(c1)/C(=N/OCc1ccccc1)C[C@H]1[C@](C)(C(=O)O)CCC[C@]21C
137 | CC(C)c1c(Cl)cc2c(c1Cl)/C(=N/O)C[C@H]1[C@](C)(C(=O)O)CCC[C@]21C
145 | CC(C)CCO/N=C1\C[C@H]2[C@](C)(C(=O)O)CCC[C@]2(C)c2cc(Cl)c(C(C)C)c(Cl)c21
181 | CC(C)c1c(Cl)cc2c(c1Cl)/C(=N/OCC1CC1)C[C@H]1[C@](C)(C(=O)O)CCC[C@]21C
153 | CO/N=C1\C[C@H]2[C@](C)(C(=O)O)CCC[C@]2(C)c2ccc(C(C)C)cc21
213 | CO/N=C1\C[C@H]2[C@](C)(C(=O)O)CCC[C@]2(C)c2cc(Cl)c(C(C)C)c(Cl)c21
297 | C=CCO/N=C1\C[C@H]2[C@](C)(C(=O)O)CCC[C@]2(C)c2cc(Cl)c(C(C)C)c(Cl)c21
229 | CC(C)c1c(Cl)c(Cl)c2c(c1Cl)/C(=N/O)C[C@H]1[C@](C)(C(=O)O)CCC[C@]21C
184 | CC(C)O/N=C1\C[C@H]2[C@](C)(C(=O)O)CCC[C@]2(C)c2cc(Cl)c(C(C)C)c(Cl)c21
143 | CC(C)c1ccc2c(c1)/C(=N/OCCCc1ccccc1)C[C@H]1[C@](C)(C(=O)O)CCC[C@]21C
152 | C[C@]1(C(=O)O)CCC[C@]2(C)c3cc(OCCCc4ccccc4)ccc3/C(=N/OCc3ccccc3)C[C@@H]12
151 | CO/N=C1\C[C@H]2[C@@](C)(C(=O)O)CCC[C@]2(C)c2cc(OCCCc3ccccc3)ccc21

Structure (SMILES) | Activity [%]
CO/N=C1\C[C@H]2[C@@](C)(C(=O)O)CCC[C@]2(C)c2cc(O)ccc21 | 103
